Results as given in ChEMBL document CHEMBL5724801, “EUbOPEN Chemogenomics Library - Multiplex” (2024).
“And” between values parts separate entries of the source, which are not always exact repeats. Identical values can stand only once.

Test system: HEK-293T
Test: Multiplex assay against HEK293T
Assay type: toxicity, cell-based
Conditions: human
Method in brief: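 Values for tubulin, mitochondrial-mass and membrane-permeability phenotypes are per cents of cells with healthy nuclei. These cells were identified by CellPathfinder machine-learning gating of live cells that had been stained at seeding with Hoechst33342, BioTracker Green Microtubule Cytoskeleton Dye, MitoTracker Red and Annexin V Alexa Fluor 680 and imaged on a CQ1 microscope at 37°C and 5% CO2 after compound addition. The gating first set Hoechst high-intensity objects apart from normal cells, then split normal cells into healthy, pyknosed or fragmented nuclei, and pyknosed cells into mitotic or apoptotic.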

[1] = 12 h, 1 µM, compound concentration 1 uM
[2] = 12 h, 10 µM, compound concentration 10 uM
[3] = 24 h, 1 µM, compound concentration 1 uM
[4] = 24 h, 10 µM, compound concentration 10 uM
[5] = 48 h, 1 µM, compound concentration 1 uM
[6] = 48 h, 10 µM, compound concentration 10 uM

CCCCC(=O)N(Cc1ccc(-c2ccccc2-c2nnn[nH]2)cc1)[C@H](C(=O)O)C(C)C
Population Apoptotic (%) [1]: 44% and 40% | Population Fragmented Nuclei (%) [1]: 7% and 6% | Population Healthy Nuclei (%) [1]: 80% and 74% | Population Hoechst High Intensity Objects (%) [1]: 9% and 11% | Population Membrane Permeable-Phenotype (%) [1]: 0% | Population Mitochondria Different-Phenotype (%) [1]: 36% and 49% | Population Mitotic Cells (%) [1]: 55% and 59% | Population Normal (%) [1]: 90% and 88% | Population Pyknosed Nuclei (%) [1]: 12% and 18% | Population Tubulin-Different-Phenotype (%) [1]: 16% and 21% | Total Cell Count [1]: 469 and 290 | Population Apoptotic (%) [2]: 21% and 51% | Population Fragmented Nuclei (%) [2]: 7% and 5% | Population Healthy Nuclei (%) [2]: 83% and 81% | Population Hoechst High Intensity Objects (%) [2]: 5% and 10% | Population Membrane Permeable-Phenotype (%) [2]: 0% | Population Mitochondria Different-Phenotype (%) [2]: 30% and 63% | Population Mitotic Cells (%) [2]: 78% and 48% | Population Normal (%) [2]: 94% and 89% | Population Pyknosed Nuclei (%) [2]: 8% and 13% | Population Tubulin-Different-Phenotype (%) [2]: 19% | Total Cell Count [2]: 507 and 310 | Population Apoptotic (%) [3]: 30% and 32% | Population Fragmented Nuclei (%) [3]: 11% and 9% | Population Healthy Nuclei (%) [3]: 78% and 82% | Population Hoechst High Intensity Objects (%) [3]: 5% and 6% | Population Membrane Permeable-Phenotype (%) [3]: 0% | Population Mitochondria Different-Phenotype (%) [3]: 21% and 26% | Population Mitotic Cells (%) [3]: 70% and 67% | Population Normal (%) [3]: 94% and 93% | Population Pyknosed Nuclei (%) [3]: 10% and 8% | Population Tubulin-Different-Phenotype (%) [3]: 12% | Total Cell Count [3]: 630 and 429 | Population Apoptotic (%) [4]: 20% and 35% | Population Fragmented Nuclei (%) [4]: 9% | Population Healthy Nuclei (%) [4]: 82% | Population Hoechst High Intensity Objects (%) [4]: 5% and 7% | Population Membrane Permeable-Phenotype (%) [4]: 0% | Population Mitochondria Different-Phenotype (%) [4]: 19% and 30% | Population Mitotic Cells (%) [4]: 79% and 64% | Population Normal (%) [4]: 94% and 92% | Population Pyknosed Nuclei (%) [4]: 7% | Population Tubulin-Different-Phenotype (%) [4]: 11% and 13% | Total Cell Count [4]: 663 and 420 | Population Apoptotic (%) [5]: 18% and 19% | Population Fragmented Nuclei (%) [5]: 13% and 14% | Population Healthy Nuclei (%) [5]: 80% and 79% | Population Hoechst High Intensity Objects (%) [5]: 2% and 3% | Population Membrane Permeable-Phenotype (%) [5]: 1% and 0% | Population Mitochondria Different-Phenotype (%) [5]: 12% and 16% | Population Mitotic Cells (%) [5]: 81% and 80% | Population Normal (%) [5]: 97% and 96% | Population Pyknosed Nuclei (%) [5]: 5% and 6% | Population Tubulin-Different-Phenotype (%) [5]: 7% and 9% | Total Cell Count [5]: 1024 and 653 | Population Apoptotic (%) [6]: 14% and 15% | Population Fragmented Nuclei (%) [6]: 14% | Population Healthy Nuclei (%) [6]: 81% and 78% | Population Hoechst High Intensity Objects (%) [6]: 1% and 2% | Population Membrane Permeable-Phenotype (%) [6]: 2% and 0% | Population Mitochondria Different-Phenotype (%) [6]: 8% and 17% | Population Mitotic Cells (%) [6]: 85% and 84% | Population Normal (%) [6]: 98% and 97% | Population Pyknosed Nuclei (%) [6]: 3% and 7% | Population Tubulin-Different-Phenotype (%) [6]: 8% | Total Cell Count [6]: 1205 and 623

O=C1NCc2ccc3c(-c4cccc(Cl)c4)c[nH]c3c21
Population Apoptotic (%) [1]: 9.74% and 10.57% | Population Fragmented Nuclei (%) [1]: 0.72% and 0.69% | Population Hoechst High Intensity Objects (%) [1]: 0.36% and 0% | Population Membrane Permeable-Phenotype (%) [1]: 0% | Population Mitochondria Different-Phenotype (%) [1]: 41.8% and 23.81% | Population Mitotic Cells (%) [1]: 90.26% and 89.43% | Population Normal (%) [1]: 99.64% and 100% | Population Pyknosed Nuclei (%) [1]: 55.4% and 84.83% | Total Cell Count [1]: 279 and 145 | Population Apoptotic (%) [2]: 21.19% and 16.81% | Population Fragmented Nuclei (%) [2]: 1.88% and 2.24% | Population Healthy Nuclei (%) [2]: 27.23% and 13.43% | Population Hoechst High Intensity Objects (%) [2]: 0.47% and 4.29% | Population Membrane Permeable-Phenotype (%) [2]: 0% | Population Mitotic Cells (%) [2]: 78.81% and 83.19% | Population Normal (%) [2]: 99.53% and 95.71% | Population Pyknosed Nuclei (%) [2]: 70.89% and 84.33% | Population Tubulin-Different-Phenotype (%) [2]: 5.17% and 11.11% | Total Cell Count [2]: 214 and 140 | Population Apoptotic (%) [3]: 26.79% and 11.65% | Population Fragmented Nuclei (%) [3]: 3.63% and 0.67% | Population Healthy Nuclei (%) [3]: 59.41% and 30.2% | Population Hoechst High Intensity Objects (%) [3]: 0% | Population Membrane Permeable-Phenotype (%) [3]: 0% | Population Mitotic Cells (%) [3]: 73.21% and 88.35% | Population Normal (%) [3]: 100% | Population Pyknosed Nuclei (%) [3]: 36.96% and 69.13% | Population Tubulin-Different-Phenotype (%) [3]: 7.78% and 8.89% | Total Cell Count [3]: 303 and 149 | Population Apoptotic (%) [4]: 31.52% and 52.43% | Population Fragmented Nuclei (%) [4]: 1.99% and 3.12% | Population Healthy Nuclei (%) [4]: 24.7% and 16.41% | Population Hoechst High Intensity Objects (%) [4]: 0% and 3.76% | Population Membrane Permeable-Phenotype (%) [4]: 0% and 4.76% | Population Mitochondria Different-Phenotype (%) [4]: 56.45% and 23.81% | Population Mitotic Cells (%) [4]: 68.48% and 47.57% | Population Normal (%) [4]: 100% and 96.24% | Population Pyknosed Nuclei (%) [4]: 73.31% and 80.47% | Population Tubulin-Different-Phenotype (%) [4]: 1.61% and 0% | Total Cell Count [4]: 251 and 133 | Population Apoptotic (%) [5]: 20.62% and 21.52% | Population Fragmented Nuclei (%) [5]: 3.28% and 0.63% | Population Healthy Nuclei (%) [5]: 72.22% and 49.69% | Population Hoechst High Intensity Objects (%) [5]: 0.5% and 0% | Population Membrane Permeable-Phenotype (%) [5]: 0.35% and 0% | Population Mitotic Cells (%) [5]: 79.38% and 78.48% | Population Normal (%) [5]: 99.5% and 100% | Population Pyknosed Nuclei (%) [5]: 24.49% and 49.69% | Total Cell Count [5]: 398 and 159 | Population Apoptotic (%) [6]: 54.1% and 46.85% | Population Fragmented Nuclei (%) [6]: 4.95% and 2.36% | Population Hoechst High Intensity Objects (%) [6]: 0.45% and 0.78% | Population Membrane Permeable-Phenotype (%) [6]: 0% | Population Mitochondria Different-Phenotype (%) [6]: 83.15% and 38.46% | Population Mitotic Cells (%) [6]: 45.9% and 53.15% | Population Normal (%) [6]: 99.55% and 99.22% | Population Pyknosed Nuclei (%) [6]: 54.95% and 87.4% | Total Cell Count [6]: 223 and 128
